PMC4410366 (Biochemistry, 2015)
“Also recorded” adds a separate entry of the source. Like-named read-outs stand apart in the source and are kept apart here. Each block holds one compound with its values, some of them ahead of it.

How the values were obtained:
iNOS heme cofactor [1] = biological target: T1, iNOS heme cofactor (Mus musculus, UniProt P29477); settings: LC-electrospray MS and HPLC; cited from earlier work
recombinant murine iNOS [2] = biological target: T2, recombinant murine iNOS (Mus musculus, UniProt P29477); assay: Irreversible inhibition kinetics; type: biochemical; settings: for Ki: Kitz and Wilson; for Inactivation (irreversible inhibition) of iNOS: qualitative
iNOS heme cofactor [3] = biological target: T1, iNOS heme cofactor; assay: HPLC and LC/MS determination of heme and biliverdin after treatment of iNOS; type: biochemical, murine; settings: for Biliverdin formation: HPLC with UV or MS detection; for Heme loss: qualitative
Summary of the method: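 After iNOS treatment with test compound, biliverdin is analysed by LC/MS with diode-array detection at 401 nm. Column is C18 reversed-phase, with water and acetonitrile each containing 0.1% TFA, at 1.0 mL/min. Solvent B rises linearly from 40% to 60% over 10 min, then returns to 40% within 2 min and holds 3 min.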

recombinant murine iNOS [4] = biological target: T2, recombinant murine iNOS; assay: HPLC / LC/MS of amino acid metabolites from inactivation mixtures; type: biochemical; settings: OPA/MCE derivatization HPLC
Summary of the method: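 E. coli-expressed murine iNOS is incubated with test compound (2 mM stock), NADPH (39 mM stock), H4B (8 mM stock), catalase and glycerol in Hepes 100 mM pH 7.4 for 3 h at 37 °C. Aliquots are derivatised with o-phthalaldehyde/2-mercaptoethanol (20:1 v/v). Separation is C18 reversed-phase HPLC, 50 mM sodium acetate pH 5.9 to 80% methanol gradient, 1.0 mL/min, detection at 340 nm.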

recombinant murine iNOS [5] = biological target: T2, recombinant murine iNOS; assay: Determination of substrate activity; type: biochemical; settings: up to 2 mM
Summary of the method: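 Recombinant murine iNOS expressed in E. coli. NO output is read as oxyhemoglobin oxidised to metHb, by absorbance change at 401 nm over the first 60 s at 37 °C. The mix holds NADPH 100 µM, oxyHb 0.125 mg/mL and tetrahydrobiopterin 10 µM in 100 mM Hepes pH 7.4. Test compound is tested up to 2 mM. The reaction starts on adding enzyme.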

iNOS dimer = iNOS dimer (Mus musculus, UniProt P29477); assay: LT-PAGE assay of iNOS dimer/monomer after inactivation; type: biochemical, murine; settings: native iNOS control 65 ± 5
NOS = settings: cited from earlier work
recombinant murine iNOS [6] = biological target: T2, recombinant murine iNOS; assay: Hemoglobin assay for iNOS activity; type: biochemical; settings: different concentrations of inhibitor and L-arginine
recombinant murine iNOS [7] = biological target: T2, recombinant murine iNOS; settings: cited from earlier work

T2 sequence (P29477 whole entry): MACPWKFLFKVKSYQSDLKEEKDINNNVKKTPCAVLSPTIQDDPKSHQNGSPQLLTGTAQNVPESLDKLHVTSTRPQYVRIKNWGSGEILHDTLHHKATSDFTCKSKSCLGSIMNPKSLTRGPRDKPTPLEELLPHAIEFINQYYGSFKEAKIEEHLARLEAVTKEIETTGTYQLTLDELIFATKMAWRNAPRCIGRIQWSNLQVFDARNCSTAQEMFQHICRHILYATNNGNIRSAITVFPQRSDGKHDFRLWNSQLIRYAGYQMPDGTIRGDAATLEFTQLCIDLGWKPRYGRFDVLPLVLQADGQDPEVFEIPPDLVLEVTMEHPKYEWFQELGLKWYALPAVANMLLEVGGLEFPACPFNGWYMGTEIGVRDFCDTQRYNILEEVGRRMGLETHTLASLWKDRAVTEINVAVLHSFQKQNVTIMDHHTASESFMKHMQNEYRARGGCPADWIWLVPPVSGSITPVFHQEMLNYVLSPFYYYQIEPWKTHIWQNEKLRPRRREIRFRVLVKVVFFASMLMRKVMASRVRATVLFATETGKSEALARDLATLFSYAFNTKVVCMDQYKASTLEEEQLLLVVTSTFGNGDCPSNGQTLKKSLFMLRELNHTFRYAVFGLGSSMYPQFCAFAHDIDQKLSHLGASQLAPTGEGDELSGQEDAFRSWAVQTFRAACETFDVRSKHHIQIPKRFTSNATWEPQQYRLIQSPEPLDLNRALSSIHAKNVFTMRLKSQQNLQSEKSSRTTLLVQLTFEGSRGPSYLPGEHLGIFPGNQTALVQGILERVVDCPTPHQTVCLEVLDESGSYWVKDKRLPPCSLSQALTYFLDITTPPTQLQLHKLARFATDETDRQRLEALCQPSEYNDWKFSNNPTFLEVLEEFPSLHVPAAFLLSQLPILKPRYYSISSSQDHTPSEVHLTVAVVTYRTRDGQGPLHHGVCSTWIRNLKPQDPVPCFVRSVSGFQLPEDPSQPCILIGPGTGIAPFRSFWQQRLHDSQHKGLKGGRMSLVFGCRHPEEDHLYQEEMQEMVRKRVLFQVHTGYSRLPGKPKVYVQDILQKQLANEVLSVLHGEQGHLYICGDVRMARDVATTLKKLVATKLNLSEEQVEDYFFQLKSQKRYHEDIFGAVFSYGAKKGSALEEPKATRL

SMILES: CC(=N)NCc1cccc(CN)c1 [Compound 1400W, N-(3-(aminomethyl)benzyl)acetamidine]
- Conversion of active site heme in iNOS to biliverdin (iNOS heme cofactor [1]): convert the active site heme in iNOS to biliverdin IXα

SMILES: CN=C(NC)NCCCC(N)C(=O)O (stereo not shown) [Compound 6b, N^ω,N’^ω-dimethylarginine]
- NOS inhibition (NOS): inactive

SMILES: [2H]C([2H])([2H])C([2H])([2H])C(=N)NCCC[C@H](N)C(=O)O [Compound 26, (S)-2-amino-5-(propanimidamido-2,2,3,3,3-d5)pentanoic acid]
- kinact (recombinant murine iNOS [2]): 0.073 min⁻¹
- kinact/KI (recombinant murine iNOS [2]): 4.42 M⁻¹ s⁻¹
- H/D ratio of KI (recombinant murine iNOS [2]; 8 versus 26): 0.884 ± 0.068
- Inactivation (irreversible inhibition) of iNOS (recombinant murine iNOS [2]): inactivated iNOS

SMILES: CN=C(NC)NCCCC(N)C(=O)O (stereo not shown) [Compound 6a, N^ω, N^ωω-dimethylarginine]
- NOS inhibition (NOS): endogenous NOS inhibitor

SMILES: N=CNCCC[C@H](N)C(=O)O [Compound 7]
- Inactivation (irreversible inhibition) of iNOS (recombinant murine iNOS [2]): does not act as a substrate or as an inactivator; also recorded: did not inactivate iNOS
- Substrate activity (NO generation / products) (recombinant murine iNOS [5]): does not act as a substrate

Second part, led by results:

- kinact/KI (recombinant murine iNOS [2]; iNOS inactivation): 3.3 ± 0.16 M⁻¹ s⁻¹
- kinact (recombinant murine iNOS [2]; iNOS inactivation, 37 °C): 0.131 ± 0.0095 min⁻¹
- Ki (recombinant murine iNOS [2]; iNOS inactivation): 674 ± 80 µM
- Heme lost by incubation with iNOS (iNOS heme cofactor [3]): < 5%
- Heme loss (iNOS heme cofactor [3]): No apparent heme loss
- Metabolites from inactivation of iNOS (recombinant murine iNOS [4]): none was detected
- Substrate activity (NO generation / products) (recombinant murine iNOS [5]): no nitric oxide was formed
- % iNOS Dimer remaining after inactivation (iNOS dimer): 47 ± 5%
SMILES: CCCC(=N)NCCC[C@H](N)C(=O)O [Compound 9]
- Inactivation (irreversible inhibition) of iNOS (recombinant murine iNOS [2]): inactivators; also recorded: irreversible inhibitors; also recorded: weak irreversible inhibition
- Biliverdin formation (iNOS heme cofactor [3]): No apparent heme loss or biliverdin formation; also recorded: no biliverdin could be detected

- kinact/KI (recombinant murine iNOS [2]; iNOS inactivation): 5.17 ± 0.467 M⁻¹ s⁻¹
- kinact (recombinant murine iNOS [2]; iNOS inactivation, 37 °C): 0.0743 ± 0.0073 min⁻¹
- Ki (recombinant murine iNOS [2]; iNOS inactivation): 243 ± 31.4 µM
- Heme lost by incubation with iNOS (iNOS heme cofactor [3]): < 5%
- Heme loss (iNOS heme cofactor [3]): No apparent heme loss
- Substrate activity (NO generation / products) (recombinant murine iNOS [5]): no nitric oxide was formed
- % iNOS Dimer remaining after inactivation (iNOS dimer): 46 ± 2%
SMILES: CCC(=N)NCCC[C@H](N)C(=O)O [Compound 8]
- Inactivation (irreversible inhibition) of iNOS (recombinant murine iNOS [2]): inactivators; also recorded: irreversible inhibitors; also recorded: weak irreversible inhibition; also recorded: time-, concentration-, and NADPH-dependent inhibitor
- Biliverdin formation (iNOS heme cofactor [3]): No apparent heme loss or biliverdin formation; also recorded: no biliverdin could be detected
- Metabolites from inactivation of iNOS (recombinant murine iNOS [4]): none was detected; also recorded: no 22 was observed

- Inactivation (irreversible inhibition) of iNOS (recombinant murine iNOS [2]): No inactivation was observed
SMILES: CC(C)C(=N)NCCC[C@H](N)C(=O)O [Compound 10]

- Inhibition type (recombinant murine iNOS [6]): competitive
- % iNOS Dimer remaining after inactivation (iNOS dimer): 51 ± 4%
SMILES: CC(=N)NCCC[C@H](N)C(=O)O [Compound 4, N^5-(1-iminoethyl)-L-ornithine]
- Inactivation of iNOS (recombinant murine iNOS [7]): time-, concentration-, and NADPH-dependent iNOS inactivator
- Conversion of active site heme in iNOS to biliverdin (iNOS heme cofactor [1]): convert the active site heme in iNOS to biliverdin IXα
